M1 PAM parental: M1 PAM counterscreen hit in parental CHO-K1 cells | ATP EC20, Fluo-8 calcium fluorescence; 0% at ATP EC20, 100% at ATP max | activation, % at 3 µM | actives 0.02% (n = 360,000);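 active means activation above the run cutoff, the mean activation of all test compounds plus 3 SD, cut at about 40% in these data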;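 further: peak over basal fluorescence ratio in a 140 s read after ATP addition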
CHO parental Ca: counter-screen for OX1R antagonists: effect in parental CHO cells; inhibition, % at 5.6 µM; AID 463079; actives 0.63% (n = 330,000); parental CHO-K1, ATP-induced calcium, Fluo-8 fluorescence;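 active means inhibition above that plate's mean sample inhibition plus 3 SD, cut at about 26% in these data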;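 further: 0% = ATP-challenged DMSO wells and 100% = DMSO wells without ATP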
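Material – parental CHO cells · Reagent – ATP stimulus · Compound – single nominal dose of 5.6 µM per compound · Detection – Fluo-8 fluorescence · Read-out basis – percent inhibition of calcium signal · Controls – ATP-challenged DMSO wells low, unchallenged DMSO wells high · Repeats – no replicates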
CHO-K1 Ca antag: nonselective inhibitor or artifact in parental CHO-K1 cells. ATP-induced calcium, Fluo-8 fluorescence. inhibition, % at 3 µM. actives 0.6% (n = 360,000);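 active means inhibition above a per-plate cutoff, the plate's mean sample inhibition plus 3 SD, cut at about 24% in these data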;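 further: 0% = DMSO plus EC80 ATP and 100% = DMSO alone without ATP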
OX1R antag-1: human HCRTR1 antagonism; CHO/OX1R cells, Fluo-8 calcium fluorescence, orexin A; inhibition, % at 5 µM; actives 0.43% (n = 330,000); AID 434989;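 active means inhibition above its plate's threshold, mean inhibition of all tested compounds on the plate plus 3 SD, cut at about 37% in these data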;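 further: 0% = orexin A challenge wells and 100% = SB-334867-A antagonist wells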
Target sequence (O43613 whole entry, looked up): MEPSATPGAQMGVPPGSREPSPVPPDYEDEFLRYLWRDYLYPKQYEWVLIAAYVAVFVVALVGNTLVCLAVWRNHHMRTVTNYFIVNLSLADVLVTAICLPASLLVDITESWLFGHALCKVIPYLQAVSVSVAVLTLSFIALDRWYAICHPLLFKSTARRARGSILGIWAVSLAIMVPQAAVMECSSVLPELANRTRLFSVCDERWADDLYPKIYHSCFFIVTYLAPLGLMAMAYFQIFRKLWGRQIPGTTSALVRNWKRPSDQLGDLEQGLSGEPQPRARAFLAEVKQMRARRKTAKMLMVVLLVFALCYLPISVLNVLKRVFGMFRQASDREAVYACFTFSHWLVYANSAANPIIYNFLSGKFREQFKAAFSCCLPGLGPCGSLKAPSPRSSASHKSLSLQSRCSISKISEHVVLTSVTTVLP
OX1R antag-2: blocks the human orexin 1 receptor. O43613. OX1R-expressing cells, FRET antagonist read-out. inhibition, % at 6.6 µM. actives 1.8% (n = 330,000); in the data active means inhibition mostly above about 38%, no sharp cut-off; inactive means mostly below about 40%;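 further: 0% = agonist challenge alone and 100% = reference antagonist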
M1 ag parental: nonselective activator or artifact in parental CHO-K1 cells. activation, % at 3 µM. actives 0.48% (n = 360,000). Fluo-8 calcium fluorescence; scaled to maximal ATP response, vehicle zero. AID 602248; in the data active means activation above about 15%;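 further: untransfected CHO-K1 host cells lacking M1 receptor as counterscreen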
Starred values were filed as active, the others as inactive; x = no result given. Only some compounds are listed: those with a hit (about 2.9% of all), similar ones and a draw of the others.

SMILES	M1 PAM parental	CHO parental Ca	CHO-K1 Ca antag	OX1R antag-1	OX1R antag-2	M1 ag parental
CC(=O)N(/N=C1\Sc2ccccc2C1=O)c1ccc(C)cc1C	-6	-9	4	-15	56	0
CN(C(=O)COC(=O)COc1ccc2ccccc2c1)c1ccccc1	17	x	-5	x	x	9
Cn1cc(CN2CCCC(C(=O)c3ccc(-c4ccccc4)c(F)c3)C2)cn1 (stereo unspecified)	30	-16	-13	-29	28	6
Cn1c(=O)c(C(=O)NNC(=O)c2ccccc2Br)c(O)c2ccccc21	-2	-23	-6	-38	26	0
COC(=O)c1ccc(NC(=O)Nc2ccc([N+](=O)[O-])cc2)cc1	-6	67*	20	37*	45	16*
Cc1nc(N)ncc1CCC1OCCO1	8	x	-6	x	x	0
COc1c(C)cc(C(=O)C2CCCN(C(=O)C3=C(C)OCCO3)C2)cc1C (stereo unspecified)	19	-5	-13	-16	23	1
CCn1c(=O)c(-c2cc(=O)[nH][nH]2)c(O)c2ccccc21	18	-1	-14	-1	24	0
CC1(c2ccc3c(c2)OCCO3)NC(=O)N(CC(=O)Nc2ccccc2F)C1=O (stereo unspecified)	-19	x	30*	x	x	1
CC(C)CN1C(=O)c2ccc(C(=O)Nc3ccncc3)cc2C1=O	0	-1	-16	31	25	18*
CCN(CC)S(=O)(=O)c1cccc(C(=O)OCC(=O)c2ccc3c(c2)NC(=O)CO3)c1	-4	9	5	21	7	17*
O=C(Nc1ccc(Cl)cn1)C1CCCN1S(=O)(=O)c1ccc(Cl)cc1 (stereo unspecified)	0	-31	-7	37	64*	4
O=C(NNC(=O)C1C2C=CC(C2)C1C(=O)O)c1ccccc1O (stereo unspecified)	7	-7	11	-12	15	0
Cc1nc2ccccc2c2oc(C(=O)NCC3COc4ccccc4O3)cc12 (stereo unspecified)	22	41*	-8	10	85*	11
CC(Nc1nc(-c2ccncc2)nc2ccccc12)c1ccccc1 (stereo unspecified)	-8	-34	-3	-20	14	0
CNc1nnc(Sc2ncccc2[N+](=O)[O-])s1	-4	-8	-2	-1	48*	1
O=C1c2ccccc2-c2ccc(C(=O)N3CCOCC3)cc21	11	4	-3	-21	60*	0
Cc1ccc(CNC(=O)[C@H](Cc2ccccc2)NC(=O)C2CCNCC2)cc1	17	-19	31*	-4	6	1
COc1ccc(CNC(=O)c2cn(Cc3ccc(S(=O)(=O)N(C)C)cc3)c(=O)s2)cc1	-9	x	-3	x	x	6
C[C@]12C(=O)N(c3ccc(F)cc3)C(=O)N1[C@H]1c3ccccc3OC[C@@H]1[C@H]2c1ccccc1	44*	-14	-28	-7	2	3
N#C/C(=C\c1cc2c(cc1Br)OCO2)C(=O)NCC1CCCO1 (stereo unspecified)	6	-9	-1	-13	3	0
CC(CCc1ccccc1)NC(=O)CN1CCN(Cc2ccc(Cl)cc2)C1=O (stereo unspecified)	-11	-11	28*	-25	17	0
CCS(=O)(=O)CCSc1nc2ccccc2o1	8	-3	-14	-5	28	0
CC1(C(=O)Nc2cccc(C#N)c2)CCN1C(=O)Cc1ccc(-c2ccccc2)cc1 (stereo unspecified)	-6	x	28*	x	x	11
O=C(Cn1nc(-c2ccccc2)ccc1=O)Nc1ccc(-n2cnnn2)cc1	-4	-2	-2	8	28	0
SMILES	M1 PAM parental	CHO parental Ca	CHO-K1 Ca antag	OX1R antag-1	OX1R antag-2	M1 ag parental
CCc1ccc(NC(=O)C2CCN(S(=O)(=O)c3ccc4c(c3)NC(=O)C(C)S4)CC2)cc1 (stereo unspecified)	4	57*	11	19	13	6
CC(C)N(Cc1nc(-c2ccccc2)no1)C(=O)CSc1ccccc1	16	-27	-26	10	39*	1
COc1ccc(/C=N/NC(=O)c2nn(-c3ccc(Cl)cc3)c(=O)c3c(N)scc23)cc1	3	-8	4	-14	52*	0
COc1ccc(CNc2ccc3cn[nH]c3c2)c(OC)c1OC	21	-7	-18	7	37*	0
NS(=O)(=O)c1ccc(CNC(=O)c2cc(-c3cccnc3)nc3ccc(Cl)cc23)cc1	2	-14	0	-7	19	1
CCOCCCNC(=O)CN1C(=O)/C(=C\c2ccc(C)cc2)Sc2ccccc21	-2	-26	2	4	60	4
O=S(=O)(NCCOCC(F)(F)F)c1ccc2oc3ccccc3c2c1	7	59*	0	56*	66	3
CSc1ccc(S(=O)(=O)Nc2ccc3c(c2)NC(=O)CC3)cc1	2	6	14	1	27	16*
Cc1cc(C)c(C2=Nn3c(C)nnc3SC2C)cc1C (stereo unspecified)	19	1	-12	-1	14	2
CC1CCCCN1C(=O)COc1ccc(S(=O)(=O)N2CCCC2)cc1[N+](=O)[O-] (stereo unspecified)	-2	0	-6	-20	17	0
O=S(=O)(Nc1ccccc1)c1ccc(Oc2ncc(C(F)(F)F)cc2Cl)cc1	25	73*	2	88*	47*	7
O=C1c2ccc(-c3ccc4c(c3)C(=O)N(CCCO)C4=O)cc2C(=O)N1CCCO	7	-2	-9	-12	59*	1
COc1ccc(-c2c(-c3ccc(O)cc3O)n[nH]c2C(F)(F)F)cc1	-20	-14	12	-3	7	0
COc1cc(C2NC(=S)NC(C)=C2C(=O)Nc2ccc(C)cc2)ccc1O (stereo unspecified)	20	-10	-5	-23	14	1
O=C(Nc1cccc(C(F)(F)F)c1)C1CCN(S(=O)(=O)c2ccc(N3CCCC3=O)cc2)CC1	2	73*	22	48*	30	16*
O=C(O)c1cccc(N2C(=O)c3cc([N+](=O)[O-])cc4cc([N+](=O)[O-])cc(c34)C2=O)c1	14	-4	1	1	96*	0
CCOc1cc2c(cc1/C=C(/C#N)c1ccc(C(=O)O)cc1)OCO2	4	11	7	11	21	18*
CCn1c(=O)c(C(=O)NNC(=O)c2ccccc2Br)c(O)c2ccccc21	3	-14	-9	-28	24	17*
CCn1c(Cc2ccc(OC)cc2)nnc1SCC(=O)N1CCN(c2ccccc2)CC1	15	-16	-10	-31	47*	1
CCN1CCN(c2ccc(S(=O)(=O)N3CCCCC3)cc2NC(=O)Cc2ccccc2)CC1	-26	-23	7	-20	14	1
O=Cc1ccc(Oc2ncccn2)cc1	15	2	-14	9	-1	0

Source: PubChem (The Scripps Research Institute Molecular Screening Center)
